We go through 14 compounds from ChEMBL document CHEMBL1140973, “New Pd(II) complexes of the synthesized 1-N-substituted thiosemicarbazones of 3-indole carboxaldehyde: characterization and antiamoebic assessment against E. histolytica” (Eur J Med Chem, 2008).

Data set [1] concerns Entamoeba histolytica. The data set is described as follows: Antiamoebic activity against Entamoeba histolytica HM1:IMSS after 72 hrs by microplate method. It counts as functional, organism-based. The essentials: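 E. histolytica HM1:IMSS trophozoites in a microplate assay. Samples in DMSO plus medium (1 mg/mL), diluted to 0.1 mg/mL, then twofold serial dilutions. Inoculum 1.7 × 10^4 amoebae/well (viability by trypan blue), N2-gassed, 37 °C for 72 h. Cells methanol-fixed, eosin-stained, dye released in 0.1 N NaOH, OD 490 nm. % inhibition vs untreated control against log dose; IC50 by linear regression.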

Data set [2] relates to HEK293 (human). In words: Cytotoxicity against human HEK293 cells after 44 hrs by MTT assay. Particulars: HEK293, 44 h.
Data set [3] can be described thus: Safety index, IC50 for transformed human kidney epithelial cells to IC50 for Entamoeba histolytica HM1:IMSS.
The nature of data set [4]: Safety index, IC50 for human […] to IC50 for Entamoeba histolytica HM1:IMSS. To be noted: read-out: Ratio IC50. Type of data set: toxicity, cell-based. The essentials: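 Safety index = IC50 in human kidney epithelial cells (MTT, 44 h + 4 h) divided by IC50 against E. histolytica HM1:IMSS (microplate eosin assay, 72 h).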

Consider `NC(=S)N/N=C\c1c[nH]c2ccccc12`, for which the half-inhibitory concentration (IC50) in data set [1] is 11.5 µM; in data set [2], greater than 100 µM. In addition, the selectivity ratio in data set [3] is greater than 8.68.
The compound `Fc1ccc(NC(=S)N/N=C\c2c[nH]c3ccccc23)c(F)c1` registered a 50% inhibitory concentration (IC50) in data set [1] of 6.05 µM. Further, in data set [4], the selectivity ratio is greater than 16.5.
Regarding `Cc1ccc(NC(=S)N/N=C\c2c[nH]c3ccccc23)cc1`, the IC50 in data set [1] was 3.25 µM; in data set [2] it was greater than 100 µM. For the same compound, in data set [3], the selectivity ratio was greater than 30.8.
For `Cc1ccccc1NC(=S)N/N=C\c1c[nH]c2ccccc12` the same measures were 2.05 µM, greater than 100 µM and greater than 48.8.
For `CN(Cc1ccccc1)C(=S)N/N=C\c1c[nH]c2ccccc12`, the IC50 in data set [1] is 2.46 µM; in data set [2], greater than 100 µM. Besides, in data set [3], the selectivity ratio was greater than 40.6.
For `CCCNC(=S)N/N=C\c1c[nH]c2ccccc12`, the IC50 was 6.84 µM in data set [1] and greater than 100 µM in data set [2]. The selectivity ratio in data set [3] is greater than 14.6.
For the compound `CC(C)NC(=S)N/N=C\c1c[nH]c2ccccc12`, the 50% inhibitory concentration (IC50) was 7.64 µM in data set [1] and greater than 100 µM in data set [2]. Moreover, in data set [3], the selectivity ratio is greater than 13.1.
Consider `CC(C)CNC(=S)N/N=C\c1c[nH]c2ccccc12`, for which the 50% inhibitory concentration (IC50) is 5.76 µM in data set [1] and greater than 100 µM in data set [2]. In addition, the selectivity ratio in data set [3] was greater than 17.4.
`CCCCN(C)C(=S)N/N=C\c1c[nH]c2ccccc12`: the 50% inhibitory concentration (IC50) in data set [1] is 5.5 µM; in data set [2], greater than 100 µM. Also, the selectivity ratio in data set [3] is greater than 18.2.
For the compound `CCN(CC)C(=S)N/N=C\c1c[nH]c2ccccc12`, the results for the IC50 in data set [1] and in data set [2] were 2.58 µM and greater than 100 µM, respectively. The selectivity ratio in data set [3] was greater than 38.8.
For `CCCCNC(=S)N/N=C\c1c[nH]c2ccccc12` the same measures were 4.09 µM, greater than 100 µM and greater than 24.4.
Consider `S=C(NCc1ccccc1Cl)N/N=C\c1c[nH]c2ccccc12`, for which the 50% inhibitory concentration (IC50) in data set [1] was 3.28 µM; in data set [2], greater than 100 µM. The selectivity ratio in data set [3] is greater than 30.5.
Turning to `Cc1cccc(NC(=S)N/N=C\c2c[nH]c3ccccc23)c1`, the 50% inhibitory concentration (IC50) in data set [1] is 1.29 µM; in data set [2] it was greater than 100 µM. In data set [3], the selectivity ratio was greater than 77.5.
`Cc1ncc([N+](=O)[O-])n1CCO` [METRONIDAZOLE] yielded an IC50 in data set [2] greater than 100 µM. The selectivity ratio in data set [3] was greater than 55.2.

By IC50 is commonly meant the concentration that inhibits the measured activity by half. High values mean weaker potency in that assay, low ones greater potency in that assay.
